Results: the array DNA melting data of Ke et al. (doi:10.1101/2024.01.08.574731)

How the values were obtained:
[1] = folding enthalpy; higher = less favourable; fluorescence melt of hairpins on a sequencing array, two-state fit; conditions: sodium 0.088 M
In short: (§1)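 To match UV melts, fitted temperatures were raised by 9.35 °C. These fits were bootstrapped two-state models that gave melting temperature and folding enthalpy, combined by inverse variance over four replicates. The input was normalised Cy3 fluorescence of library hairpins with annealed Cy3 and quencher oligos on a sequenced MiSeq flow cell, imaged in 50 mM Na-HEPES pH 8.0, 25 mM NaCl in 2.5 °C steps up to 60 °C.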

[2] = melting temperature; fluorescence melt of hairpins on a sequencing array, two-state fit, raised by 9.35 °C to match UV melts; conditions: sodium 0.088 M
In short: as §1

Sequence | folding enthalpy [1] [kcal/mol] | Tm [2] [°C]
GCGCTTGGAAACAAGTGC ((.((((....)))).)) | -50.5 | 56.9
GCGCTTGGAAACGAGCGC (((((.(....).))))) | -52.1 | 63.8
GCGCTTGGAAACGAGTGC ((.((.(....).)).)) | -32.8 | 46.1
GCGCTTTCGAAAGAACGC (((..(((....)))))) | -34.8 | 40.1
GCGGAACACCGC ((((....)))) | -23.2 | 54.6
GCGGAACTCCGC ((((....)))) | -25.7 | 54.9
GCGGAAGGAAACCTCCGC (((((.(....).))))) | -33.2 | 54.1
GCGGAAGGAAACTCCCGC ((((.((....)).)))) | -36.2 | 50
GCGGAAGGAAACTTCTGC ((.((((....)))).)) | -44.6 | 51.4
GCGGACGAAAGTCACCGC ((((((....)))..))) | -29.5 | 51.5
GCGGACGAAAGTCCTCGC ((((((....)))..))) | -14.4 | 51.2
GCGGACGAAAGTCTCCGC ((((((....)))..))) | -25.7 | 51.3
GCGGACGGAAACGCCCAC (.((.((....)).)).) | -18.9 | 36.6
GCGGAGACGAAAGTCCGC (((..(((....)))))) | -32 | 58.5
GCGGAGAGCCGC ((((....)))) | -17.4 | 54.4
GCGGAGCGAAAGCTAAGC ((..(((....)))..)) | -12.8 | 54
GCGGAGCGAAAGCTATGC ((..(((....)))..)) | -16.5 | 44.5
GCGGAGCGAAAGCTTCGC (((.(((....))).))) | -31.2 | 68.6
GCGGAGCGAAAGCTTGGC ((..(((....)))..)) | -13.5 | 39.4
GCGGAGCTCCGC ((((....)))) | -20.9 | 55.2
GCGGAGTACCGC ((((....)))) | -24.2 | 55.9
GCGGATCGCCGC ((((....)))) | -19.9 | 55.6
GCGGATGCCGC ((((...)))) | -10.5 | 58.8
GCGGATGGAAACACCCGC ((((.((....)).)))) | -42.9 | 53
GCGGATGGAAACATTCGC (((.(((....))).))) | -43.5 | 55.1

Sequence | folding enthalpy [1] [kcal/mol] | Tm [2] [°C]
GCGGATTCGAAAGAACGC (((..(((....)))))) | -27.2 | 45.1
GCGGATTGCCGC ((((....)))) | -11.3 | 53.7
GCGGCAAGCCGC ((((....)))) | -28.3 | 68.1
GCGGCAGGAAACTACCGC ((((.((....)).)))) | -41.2 | 53.1
GCGGCAGGAAACTGTCGC (((.(((....))).))) | -38.1 | 67.3
GCGGCCCCCCGC ((((....)))) | -23.8 | 55
GCGGCCGGAAACGACCGC ((((.((....)).)))) | -34.9 | 67.2
GCGGCCTCCGC ((((...)))) | -17.7 | 61.8
GCGGCCTCGAAAGAGCGC (((..(((....)))))) | -25.6 | 52.7
GCGGCGACGAAAGTCCGC (((..(((....)))))) | -17.8 | 55.6
GCGGCGCCCGC ((((...)))) | -15.9 | 60.9
GCGGCTGACCGC ((((....)))) | -24.3 | 58.1
GCGGCTGCGAAAGCACGC (((..(((....)))))) | -16.6 | 57.9
GCGGCTTCCCGC ((((....)))) | -26.3 | 58.2
GCGGCTTCGAAAGAACGC (((..(((....)))))) | -21.4 | 44.6
GCGGGAAACCGC ((((....)))) | -22.9 | 67.3
GCGGGAAGCCGC ((((....)))) | -18.4 | 61.6
GCGGGAATCCGC ((((....)))) | -27.9 | 68.3
GCGGGACCCGC ((((...)))) | -24.5 | 55.9
GCGGGACGAAAGTCCGC (((.(((....)))))) | -23.1 | 69.2
GCGGGAGCCGC ((((...)))) | -9.67 | 54.9
GCGGGAGGAAACTTCCGC ((((.((....)).)))) | -40.1 | 58.6
GCGGGCACGAAAGTGCGC (((..(((....)))))) | -10.2 | 52.5
GCGGGCCCCGC ((((...)))) | -22.2 | 62.2
GCGGGCGAAAGCCAACGC ((((((....)))..))) | -22.4 | 65.3

Sequence | folding enthalpy [1] [kcal/mol] | Tm [2] [°C]
GCGGGCGAAAGCCACCGC ((((((....)))..))) | -17.4 | 59.2
GCGGGCGAAAGCCCACGC ((((((....)))..))) | -14 | 65.5
GCGGGCGAAAGCCCTCGC ((((((....)))..))) | -13.1 | 50
GCGGGCGAAAGCCTACGC ((((((....)))..))) | -18.8 | 61.5
GCGGGCGCCGC ((((...)))) | -9.79 | 60.6
GCGGGCTCCCGC ((((....)))) | -23.8 | 66
GCGGGCTGCCGC ((((....)))) | -19.5 | 60.9
GCGGGGCGAAAGCCGTGC ((..(((....)))..)) | -27.3 | 62.5
GCGGGGCGAAAGCCTGGC ((..(((....)))..)) | -19.2 | 57.8
GCGGGGCGAAAGCGCGGC ((.(.((....)).).)) | -27.6 | 62.5
GCGGGGCGAAAGCTACGC (((..((....))..))) | -27.3 | 68.6
GCGGGGCGAAAGCTCTGC ((.(.((....)).).)) | -21.9 | 61.9
GCGGGGGCCCGC ((((....)))) | -38.8 | 56
GCGGGGGGAAACCTCCGC ((((.((....)).)))) | -40.9 | 66.7
GCGGGGTCCGC ((((...)))) | -28.7 | 55.5
GCGGGTCCCGC ((((...)))) | -28.1 | 56.4
GCGGGTGCCGC ((((...)))) | -23.3 | 55.9
GCGGGTGGAAACATCCGC ((((.((....)).)))) | -43 | 64
GCGGGTTTCCGC ((((....)))) | -28.2 | 59.2
GCGGTACCCGC ((((...)))) | -18.7 | 63.3
GCGGTAGCCCGC ((((....)))) | -12.3 | 62
GCGGTAGGAAACTATCGC (((.(((....))).))) | -37.9 | 53.7
GCGGTCAGCCGC ((((....)))) | -27.7 | 57.4
GCGGTCGAAAGACATCGC ((((((....)))..))) | -20.7 | 49.1
GCGGTCGAAAGACGCGC ((((((....))).))) | -30.8 | 65.6

Sequence | folding enthalpy [1] [kcal/mol] | Tm [2] [°C]
GCGGTCGAAAGACGGCGC ((((((....)))..))) | -31.3 | 63.9
GCGGTCGAAAGACGTCGC ((((((....)))..))) | -23.7 | 50.5
GCGGTCGAAAGACTCGC ((((((....))).))) | -29 | 54.6
GCGGTCGAAAGACTTCGC ((((((....)))..))) | -21.6 | 47.6
GCGGTCGGAAACGGCTGC ((.(.((....)).).)) | -36.8 | 53.4
GCGGTCTCCCGC ((((....)))) | -33.4 | 55.5
GCGGTGCCCGC ((((...)))) | -19.3 | 55.5
GCGGTGCGAAAGCAATGC ((..(((....)))..)) | -29.2 | 59
GCGGTGCGAAAGCCCAGC ((.(.((....)).).)) | -21.6 | 54.2
GCGGTGCGAAAGCTCGGC ((.(.((....)).).)) | -19.1 | 51
GCGGTGGCCCGC ((((....)))) | -16.3 | 61
GCGGTGGCGAAAGCCCGC (((..(((....)))))) | -23.3 | 66.9
GCGGTGGGAAACCGTCGC (((..((....))..))) | -14.3 | 55.5
GCGGTGGGCCGC ((((....)))) | -13.9 | 65.8
GCGGTTCCGAAAGGACGC (((..(((....)))))) | -25 | 51.7
GCGGTTCGCCGC ((((....)))) | -23.3 | 64.5
GCGGTTGCCCGC ((((....)))) | -14.9 | 62
GCGGTTGGAAACAGCTGC ((.(.((....)).).)) | -25.9 | 52.3
GCGGTTGGAAACAGTCGC (((..((....))..))) | -25.3 | 44.2
GCGGTTGGAAACGACCGC (((((.(....).))))) | -48.8 | 62.9
GCGTAAACGAAAGTTCGC (((..(((....)))))) | -33.7 | 48.2
GCGTAACGAAAGTTCGC (((.(((....)))))) | -36.1 | 55.9
